Calls of active or inactive are those of the source. The calls are words filed in the database; no cut-off is given here.
Assays:
Assay type in all cases: functional, cell-based
[1] = target: T1, Urotensin-2 receptor (Homo sapiens) (UniProt Q9UKP6); experiment: Agonist activity at human urotensin-2 receptor transfected in NIH3T3 cells after 5 days by R-SAT assay relative to urotensin-2
T1 sequence (whole entry): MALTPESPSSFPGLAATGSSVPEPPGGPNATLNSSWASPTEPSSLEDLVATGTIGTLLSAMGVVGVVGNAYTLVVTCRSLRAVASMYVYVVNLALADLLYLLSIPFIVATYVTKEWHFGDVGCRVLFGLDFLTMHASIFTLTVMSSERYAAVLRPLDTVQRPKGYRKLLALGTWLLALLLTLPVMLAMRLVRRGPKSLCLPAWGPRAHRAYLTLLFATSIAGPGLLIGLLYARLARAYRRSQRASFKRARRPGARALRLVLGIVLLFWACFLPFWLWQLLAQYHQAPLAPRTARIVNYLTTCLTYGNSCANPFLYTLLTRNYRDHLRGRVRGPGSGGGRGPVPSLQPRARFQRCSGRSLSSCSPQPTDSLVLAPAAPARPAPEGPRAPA
Outline: (§1)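 NIH-3T3 cells grown to 80% confluence in DMEM with 10% bovine calf serum and 1% penicillin/streptomycin/glutamine, transfected 18 h with human UII receptor plus β-galactosidase marker, then trypsinized and frozen. Thawed batches were quality-checked with control compound, then incubated with compounds or reference ligands for five days in 5% CO₂. Reporter enzyme activity read at 420 nm.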

Urotensin-2 receptor = target: T2, Urotensin-2 receptor (Homo sapiens, UniProt Q9UKP6); experiment: (§2) Agonist activity at human urotensin-2 receptor transfected in NIH3T3 cells after 5 days by R-SAT assay; outline: as §1
T2 sequence (Q9UKP6 whole entry): T1 sequence (whole entry)

[2] = target: T1, Urotensin-2 receptor (Homo sapiens); experiment: as §2; outline: as §1

Efficacy [1] | EC50 (Urotensin-2 receptor) | other results | Compound
40% |  |  | CN(C)CCC(NC(=O)Cc1ccc(C(F)(F)F)cc1)c1ccc2ccccc2c1 (stereo not given)
101% |  |  | COc1ccc(CCC(=O)NC(CCN(C)C)c2ccc(Cl)cc2)cc1 (stereo not given)
62% |  |  | COc1ccc(CC(=O)NC(CCN(C)C)c2ccc(C)cc2)cc1 (stereo not given)
107% |  |  | CN(C)CCC(NC(=O)CCc1ccccc1)c1ccc2ccccc2c1 (stereo not given)
106% | 380 nM |  | COc1ccc(/C=C/C(=O)NC(CCN(C)C)c2ccc3ccccc3c2)cc1 (stereo not given)
75% | 372 nM |  | CN(C)CCC(NC(=O)CCc1ccc(C(F)(F)F)cc1)c1ccc2ccccc2c1 (stereo not given)
96% | 437 nM |  | Cc1ccc(C(CCN(C)C)NC(=O)/C=C/c2ccc(C(F)(F)F)cc2)cc1 (stereo not given)
25% |  |  | Cc1ccc(C(CCN(C)C)NC(=O)Cc2ccc(C(F)(F)F)cc2)cc1 (stereo not given)
76% |  |  | CN(C)CCC(NC(=O)Cc1ccccc1)c1ccc(Cl)cc1 (stereo not given)
60% |  |  | Cc1ccc(C(CCN(C)C)NC(=O)CCc2ccc(C(F)(F)F)cc2)cc1 (stereo not given)
139% |  |  | CN(C)CCC(NC(=O)CCc1ccccc1)c1ccc(Cl)cc1 (stereo not given)
117% | 135 nM |  | CN(C)CCC(NC(=O)/C=C/c1ccc(C(F)(F)F)cc1)c1ccc2ccccc2c1 (stereo not given)
124% |  |  | CN(C)CCC(NC(=O)C#Cc1ccccc1)c1ccc(Cl)cc1 (stereo not given)
53% |  |  | CN(C)CCC(NC(=O)Cc1ccc(C(F)(F)F)cc1)c1ccc(Cl)cc1 (stereo not given)
73% |  |  | CN(C)CCC(NC(=O)CCc1ccc(C(F)(F)F)cc1)c1ccc(Cl)cc1 (stereo not given)
67% |  |  | COc1ccc(CCC(=O)NC(CCN(C)C)c2ccc(C)cc2)cc1 (stereo not given)
121% |  |  | CN(C)CCC(NC(=O)Cc1ccccc1)c1ccc2ccccc2c1 (stereo not given)
65% |  |  | COc1ccc(CC(=O)NC(CCN(C)C)c2ccc(Cl)cc2)cc1 (stereo not given)
79% | 2000 nM |  | COc1ccc(/C=C/C(=O)NC(CCN(C)C)c2ccc(C)cc2)cc1 (stereo not given)
 |  | Activity [2]: inactive; Activity [1]: inactive | COc1ccc(CC(=O)NC(CCN(C)C)c2ccc3ccccc3c2)cc1 (stereo not given)
131% |  |  | Cc1ccc(C(CCN(C)C)NC(=O)C#Cc2ccccc2)cc1 (stereo not given)
113% | 1410 nM |  | COc1ccc(CCC(=O)NC(CCN(C)C)c2ccc3ccccc3c2)cc1 (stereo not given)
116% |  |  | CN(C)CCC(NC(=O)/C=C/c1ccccc1)c1ccc2ccccc2c1 (stereo not given)
83% |  |  | Cc1ccc(C(CCN(C)C)NC(=O)Cc2ccccc2)cc1 (stereo not given)
99% | 513 nM |  | COc1ccc(/C=C/C(=O)NC(CCN(C)C)c2ccc(Cl)cc2)cc1 (stereo not given)
97% | 1550 nM |  | Cc1ccc(C(CCN(C)C)NC(=O)/C=C/c2ccccc2)cc1 (stereo not given)
73% |  |  | Cc1ccc(C(CCN(C)C)NC(=O)CCc2ccccc2)cc1 (stereo not given)
133% | 129 nM |  | CN(C)CCC(NC(=O)/C=C/c1ccc(C(F)(F)F)cc1)c1ccc(Cl)cc1 (stereo not given)
115% |  |  | CN(C)CCC(NC(=O)C#Cc1ccccc1)c1ccc2ccccc2c1 (stereo not given)
128% |  |  | CN(C)CCC(NC(=O)/C=C/c1ccccc1)c1ccc(Cl)cc1 (stereo not given)

Source: ChEMBL document CHEMBL1142882, “Design, parallel synthesis and SAR of novel urotensin II receptor agonists” (Eur J Med Chem, 2007)
